pIC50: −log10 of the molar value. Active and inactive are the calls of the source. The rule behind the calls is not given here.
Tests used:
[1] = Tmax in orally dosed healthy human; format: ADME, organism-based; conditions: in vivo, po
[2] = Toxicity in HsdCpd:WU rat model of arteriovenous shunt model assessed as prolongation of bleeding time at 0.6 to 6 mg/kg/hr, iv; format: organism-based; conditions: in vivo, dose 0.6-6 mg/kg/hr
[3] = Protein binding in rat plasma; format: ADME, cell-free; conditions: read-out: PPB (converted)
[4] = biological target: T1, Nuclear receptor subfamily 1 group I member 2 (Homo sapiens, UniProt O75469); assay: Activation of human PXR human hepatocytes assessed as induction of CYP3A4 mRNA expression incubated for 48 hrs by qPCR analysis; format: ADME, tissue-based, Hepatocyte
T1 sequence (O75469 whole entry): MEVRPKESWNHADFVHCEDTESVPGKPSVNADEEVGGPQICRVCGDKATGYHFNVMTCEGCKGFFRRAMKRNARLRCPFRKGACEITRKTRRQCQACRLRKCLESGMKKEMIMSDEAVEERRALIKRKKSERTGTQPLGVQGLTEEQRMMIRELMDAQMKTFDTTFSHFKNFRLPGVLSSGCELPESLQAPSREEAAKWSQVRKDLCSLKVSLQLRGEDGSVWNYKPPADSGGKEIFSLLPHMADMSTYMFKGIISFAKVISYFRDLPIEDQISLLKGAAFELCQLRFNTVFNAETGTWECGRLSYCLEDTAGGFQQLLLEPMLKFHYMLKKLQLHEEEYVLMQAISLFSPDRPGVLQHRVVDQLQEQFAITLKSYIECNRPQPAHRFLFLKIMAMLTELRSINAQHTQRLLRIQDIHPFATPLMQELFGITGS
Outline: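 Human hepatocytes in collagen sandwich, cultured 1 d, then treated with eight 1:3 serial concentrations for 2 consecutive days with daily media change. mRNA isolated on magnetic beads, reverse transcribed, and quantified by TaqMan qRT-PCR against actin/tubulin. Fold induction over vehicle by ΔΔCt; NOEL reported.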

[5] = biological target: Prothrombin (Rattus norvegicus, UniProt P18292); assay: Inhibition of thrombin in rat plasma; format: cell-free
[6] = Inhibition of thrombin in dog plasma; format: cell-free; conditions: Canis lupus familiaris
[7] = Blood clearance in Wistar Hannover rat at 0.3 to 0.5 mg/kg, iv by LC-MS/MS analysis; format: ADME, organism-based; conditions: whole blood, dose 0.3-0.5 mg/kg, time <=24 hrs
Outline: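 Male Wistar Hannover rats, catheterized under isoflurane; one day later iv injection into lateral tail vein at 0.3 to 0.5 mg/kg in plasma containing 2% DMSO. Blood sampled via catheter from 0.033 to 24 h. Plasma precipitated with acetonitrile, analysed by LC-MS/MS (10 mM ammonium acetate pH 3.0/acetonitrile gradient). PK parameters calculated from plasma concentrations.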

[8] = system: Plasma; assay: Anticoagulation activity in human plasma assessed as drug level causing doubling of prothrombin time incubated for 3 mins; format: functional; conditions: 0.05 h
Outline: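 Citrated human plasma (0.11 M citrate 1:9, spun ~4000g 15 min) incubated with compound at 37 °C for 3 min. Clotting started with thromboplastin and time to coagulation recorded. Value is the concentration doubling clotting time (PT or aPTT).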

[9] = biological target: Plasminogen (Homo sapiens) (UniProt P00747); assay: Inhibition of purified human plasma plasmin up to 20 uM using MeOSuc-Ala-Phe-Lys-AMC substrate incubated for 30 mins by fluorescence based assay; conditions: dose microM <=20, time 30.0 min
Sequence of Plasminogen (Homo sapiens) (P00747 97-580 limits assumed): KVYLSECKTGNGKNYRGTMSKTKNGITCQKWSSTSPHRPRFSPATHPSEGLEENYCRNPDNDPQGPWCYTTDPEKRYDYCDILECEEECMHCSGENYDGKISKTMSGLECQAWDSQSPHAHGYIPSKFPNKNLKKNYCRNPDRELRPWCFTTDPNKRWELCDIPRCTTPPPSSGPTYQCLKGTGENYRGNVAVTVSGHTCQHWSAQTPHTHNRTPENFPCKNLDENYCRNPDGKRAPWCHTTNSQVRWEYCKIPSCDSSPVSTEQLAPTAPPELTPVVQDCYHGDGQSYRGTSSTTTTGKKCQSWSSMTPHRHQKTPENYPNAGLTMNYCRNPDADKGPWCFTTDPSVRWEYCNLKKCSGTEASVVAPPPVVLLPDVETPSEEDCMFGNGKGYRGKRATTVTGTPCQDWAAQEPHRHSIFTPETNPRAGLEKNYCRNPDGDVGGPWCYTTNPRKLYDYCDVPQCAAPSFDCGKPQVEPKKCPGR
Sequence of Plasminogen (Homo sapiens) (P00747 581-810 limits assumed): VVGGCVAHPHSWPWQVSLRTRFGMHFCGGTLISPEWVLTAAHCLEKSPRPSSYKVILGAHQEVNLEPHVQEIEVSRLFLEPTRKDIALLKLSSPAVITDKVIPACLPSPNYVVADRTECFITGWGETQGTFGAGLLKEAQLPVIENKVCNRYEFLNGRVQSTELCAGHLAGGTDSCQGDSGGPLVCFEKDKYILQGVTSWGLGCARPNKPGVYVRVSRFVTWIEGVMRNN
Outline: (§1)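 Final levels: thrombin 0.02 nM; FXa 1.3 nM; FXIa 0.15 nM; plasmin 1.2 nM (substrate 50 μM); tPA 2 nM; kallikrein 0.2 nM; trypsin 0.1 nM; other AMC substrates 5 μM. FVIIa 0.5 pM coupled with tissue factor, factor X 12 nM, FXa substrate 50 μM.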

[10] = biological target: Tissue-type plasminogen activator (Homo sapiens) (UniProt P00750); assay: Inhibition of purified human plasma tPA up to 20 uM using CH3SO2-DPhe-Gly-Arg-AMC substrate incubated for 30 mins by fluorescence based assay; conditions: dose microM <=20, time 30.0 min; outline: as §1
Sequence of Tissue-type plasminogen activator (Homo sapiens) (P00750 36-562 limits assumed): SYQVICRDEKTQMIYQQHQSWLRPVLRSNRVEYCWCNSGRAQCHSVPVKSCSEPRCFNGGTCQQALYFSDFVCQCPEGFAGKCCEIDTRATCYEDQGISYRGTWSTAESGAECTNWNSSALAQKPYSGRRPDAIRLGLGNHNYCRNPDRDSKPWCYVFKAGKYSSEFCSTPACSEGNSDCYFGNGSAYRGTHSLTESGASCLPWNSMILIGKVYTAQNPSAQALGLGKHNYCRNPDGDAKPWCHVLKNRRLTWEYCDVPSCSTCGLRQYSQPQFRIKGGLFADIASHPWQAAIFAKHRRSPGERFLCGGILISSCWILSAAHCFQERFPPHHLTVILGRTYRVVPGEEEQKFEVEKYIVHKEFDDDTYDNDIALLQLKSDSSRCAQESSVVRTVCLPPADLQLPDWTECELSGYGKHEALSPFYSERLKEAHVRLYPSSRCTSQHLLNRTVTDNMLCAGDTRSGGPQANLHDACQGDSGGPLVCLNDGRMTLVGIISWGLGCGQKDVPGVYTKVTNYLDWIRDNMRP

[11] = Clearance in Wistar rat hepatocytes at 1 uM incubated up to 90 mins by LC-MS/MS analysis; format: ADME, cell-based, Hepatocyte; conditions: Wistar
Outline: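 Fresh male Wistar rat hepatocytes, 1 × 10⁶ viable cells/mL, in Williams' medium E at 37 °C, pH 7.4, with 1 μM substrate and <1% acetonitrile. Samples at 2–90 min quenched in acetonitrile and analysed by LC-MS/MS.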

[12] = biological target: T2, Coagulation factor VII (Homo sapiens) (UniProt P08709); assay: Inhibition of purified human plasma factor-7a up to 20 uM incubated for 30 mins by fluorescence based based coupled protease reaction assay; conditions: dose microM <=20, time 30.0 min; outline: as §1
T2 sequence (whole entry): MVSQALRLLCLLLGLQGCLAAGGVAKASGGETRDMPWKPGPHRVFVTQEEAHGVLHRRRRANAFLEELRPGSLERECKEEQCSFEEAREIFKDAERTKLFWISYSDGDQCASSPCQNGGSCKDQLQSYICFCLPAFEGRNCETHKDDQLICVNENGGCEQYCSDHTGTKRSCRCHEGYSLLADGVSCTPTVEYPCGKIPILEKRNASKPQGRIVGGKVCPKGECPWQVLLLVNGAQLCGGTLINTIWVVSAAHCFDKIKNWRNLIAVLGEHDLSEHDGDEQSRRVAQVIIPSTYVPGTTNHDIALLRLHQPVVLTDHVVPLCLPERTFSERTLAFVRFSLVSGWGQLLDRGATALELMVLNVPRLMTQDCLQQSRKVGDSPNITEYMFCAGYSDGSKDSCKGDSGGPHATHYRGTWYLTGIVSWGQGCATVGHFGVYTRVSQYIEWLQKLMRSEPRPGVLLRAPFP

Tmax [1]: 45 min
fraction unbound [3]: 0.22
pIC50 [5]: 8.00
pIC50 [6]: 8.19
clearance [7]: 51.7 mL/min/kg
inhibition [9]: inactive
inhibition [10]: inactive
CLhep predicted at 1 µM [11]: 31.7 mL/min/kg
inhibition [12]: inactive
Structure (SMILES): COc1cc(C(=O)N2C[C@H](C)OC[C@@H]2CCO)cc2nc(N[C@H](CF)c3cccc(Cl)c3)oc12
fold change (FC) [2]: < 2
NOAEL [4]: > 10000 ng/mL
2PT [8]: 1.1 µM
